Active and inactive are the calls of the source. No cut-off for these calls is given here.
Tests used:
Homo sapiens [1] = species on record: Homo sapiens; test: Selectivity for ratio of IC50 for human DPP4 to IC50 for human DPP2
hERG (KCNH2) = hERG (KCNH2) (Homo sapiens, UniProt Q12809); test: Inhibition of human ERG at 10 uM
Summary of the method: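 hERG binding; percent inhibition at a test concentration of 10 µM.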

Mus musculus [2] = test: Reduction in glucose AUC in C57BL/6J diet-induced obese mouse at 10 mg/kg, po pretreated 30 mins before glucose challenge measured after 120 mins by oral glucose tolerance test relative to control; type: functional; parameters: scale not given: the % may be the effect or the level left
Summary of the method: (§1)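 Male C57BL/6j DIO mice (40–50 g, 27 weeks old, n = 6/group) fasted overnight and grouped by tail-vein glucometer reading. Test agent given by oral gavage in distilled water, then 3 g/kg glucose orally (400 mg/mL in water) 30 min later.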

Rattus norvegicus [3] = test: Inhibition of DPP4 in Wistar rat plasma at 10 mg/kg, po after 24 hrs; type: functional, organism-based; parameters: dose 10 mg/kg
Summary of the method: (§2)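 Adult male Wistar rats (n = 4–6/group) given a single oral gavage of 10 mg/kg in 0.5% methyl cellulose. Tail-vein blood (25–50 µl) taken at timed points and plasma kept frozen. Plasma (10 µl) mixed with 150 µM Gly-Pro-AMC in 25 mM Tris-HCl pH 7.4, 140 mM NaCl, 10 mM KCl, 0.1% BSA. Fluorescence read at ex 390/em 460 nm. Activity in U/mL; mean ± SEM.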

Mus musculus [4] = test: Reduction in glucose AUC in C57BL/6J diet-induced obese mouse at 1 mg/kg, po pretreated 30 mins before glucose challenge measured after 120 mins by oral glucose tolerance test relative to control; type: functional; parameters: scale not given: the % may be the effect or the level left; summary of the method: as §1
Dipeptidyl peptidase 2 = Dipeptidyl peptidase 2 (Homo sapiens, UniProt Q9UHL4); test: Inhibition of human DPP2
[5] = Half life in rat at 10 mg/kg, po; type: ADME, organism-based; parameters: dose 10 mg/kg, route oral; settings: in vivo
Summary of the method: (§3)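 Rat pharmacokinetics after dosing at 5 mg/kg iv and 10 mg/kg po. Parameters derived: plasma clearance, oral Cmax, oral half-life, dose-normalised oral AUC and oral bioavailability (F).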

[6] = Cmax in rat at 10 mg/kg, po; type: ADME, organism-based; parameters: dose 10 mg/kg, route oral; settings: in vivo; summary of the method: as §3
[7] = Plasma clearance in rat at 5 mg/kg, iv or 10 mg/kg, po; type: ADME, organism-based; summary of the method: as §3
Mus musculus [8] = test: Reduction in glucose excursion in C57BL/6J lean mouse at 1 mg/kg, po pretreated 30 mins before glucose challenge measured after 120 mins by oral glucose tolerance test relative to control; type: functional; parameters: scale not given: the % may be the effect or the level left
Summary of the method: (§4)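 Fasted overnight: adult male C57BL/6 mice (20–25 g, 6–8 weeks old, n = 6/group), grouped by tail-vein glucometer reading. Oral gavage of test agent in distilled water at −30 min (1, 3 or 10 mg/kg), then 3 g/kg oral glucose (400 mg/mL) at 0 min.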

Homo sapiens [9] = species on record: Homo sapiens; test: Selectivity for ratio of IC50 for human DPP4 to IC50 for human FAP
Prolyl endopeptidase FAP = biological target: T1, Prolyl endopeptidase FAP (Homo sapiens, UniProt Q12884); test: Inhibition of human FAP
T1 sequence (Q12884 whole entry): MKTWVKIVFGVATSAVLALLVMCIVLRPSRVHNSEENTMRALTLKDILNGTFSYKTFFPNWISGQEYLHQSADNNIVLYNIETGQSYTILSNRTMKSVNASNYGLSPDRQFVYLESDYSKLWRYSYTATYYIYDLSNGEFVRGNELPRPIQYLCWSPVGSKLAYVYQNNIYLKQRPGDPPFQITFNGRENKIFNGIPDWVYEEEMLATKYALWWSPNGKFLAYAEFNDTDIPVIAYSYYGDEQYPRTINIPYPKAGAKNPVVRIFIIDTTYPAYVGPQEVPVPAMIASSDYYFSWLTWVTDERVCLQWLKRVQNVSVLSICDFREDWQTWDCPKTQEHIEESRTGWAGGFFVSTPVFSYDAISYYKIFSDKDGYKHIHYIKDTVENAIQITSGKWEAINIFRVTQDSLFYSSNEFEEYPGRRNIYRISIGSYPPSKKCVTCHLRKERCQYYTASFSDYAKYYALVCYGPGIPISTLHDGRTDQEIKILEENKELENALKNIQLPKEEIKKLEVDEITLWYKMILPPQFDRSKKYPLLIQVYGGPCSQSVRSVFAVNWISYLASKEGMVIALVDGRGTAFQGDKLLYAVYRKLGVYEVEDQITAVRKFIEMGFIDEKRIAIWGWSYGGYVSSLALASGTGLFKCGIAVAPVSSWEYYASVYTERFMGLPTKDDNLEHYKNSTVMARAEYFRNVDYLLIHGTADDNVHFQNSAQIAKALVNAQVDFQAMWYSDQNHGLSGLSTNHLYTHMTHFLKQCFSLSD

Mus musculus [10] = test: Reduction in glucose excursion in po dosed C57BL/6J lean mouse pretreated for 30 mins before glucose challenge measured after 120 mins by oral glucose tolerance test; type: functional, organism-based; summary of the method: as §4
Homo sapiens [11] = species on record: Homo sapiens; test: Selectivity for ratio of IC50 for human DPP4 to IC50 for human DPP8
[12] = biological target: T2, Endothelin-converting enzyme 1 (Homo sapiens) (UniProt P42892); test: Inhibition of ECE-1 at 10 uM
T2 sequence (whole entry): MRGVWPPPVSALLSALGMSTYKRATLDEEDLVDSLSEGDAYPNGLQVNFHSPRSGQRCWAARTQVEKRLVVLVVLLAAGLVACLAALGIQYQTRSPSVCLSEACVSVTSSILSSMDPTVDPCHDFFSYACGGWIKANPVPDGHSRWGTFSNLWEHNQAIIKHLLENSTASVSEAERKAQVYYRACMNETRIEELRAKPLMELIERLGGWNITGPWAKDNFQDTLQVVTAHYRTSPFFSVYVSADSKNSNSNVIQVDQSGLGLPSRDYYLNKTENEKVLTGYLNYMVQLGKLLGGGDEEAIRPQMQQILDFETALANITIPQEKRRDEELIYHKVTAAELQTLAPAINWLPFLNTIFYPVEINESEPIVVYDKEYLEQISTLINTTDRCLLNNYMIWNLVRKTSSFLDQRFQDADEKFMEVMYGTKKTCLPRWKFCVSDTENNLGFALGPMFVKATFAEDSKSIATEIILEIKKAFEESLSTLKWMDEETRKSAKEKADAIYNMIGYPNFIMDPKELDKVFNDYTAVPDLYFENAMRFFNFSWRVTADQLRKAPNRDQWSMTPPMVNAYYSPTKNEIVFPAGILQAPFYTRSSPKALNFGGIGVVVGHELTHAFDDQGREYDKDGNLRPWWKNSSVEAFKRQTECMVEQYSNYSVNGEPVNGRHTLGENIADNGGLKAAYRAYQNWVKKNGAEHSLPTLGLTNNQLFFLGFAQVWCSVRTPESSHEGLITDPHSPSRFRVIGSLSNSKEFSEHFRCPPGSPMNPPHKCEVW
Summary of the method: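 Part of a panel of 167 enzyme assays; percent inhibition at a test concentration of 10 µM.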

Mus musculus [13] = test: Reduction in glucose AUC in C57BL/6J diet-induced obese mouse at 3 mg/kg, po pretreated 30 mins before glucose challenge measured after 120 mins by oral glucose tolerance test relative to control; type: functional; parameters: scale not given: the % may be the effect or the level left; summary of the method: as §1
Mus musculus [14] = test: Reduction in glucose excursion in C57BL/6J lean mouse at 10 mg/kg, po pretreated 30 mins before glucose challenge measured after 120 mins by oral glucose tolerance test relative to control; type: functional; parameters: scale not given: the % may be the effect or the level left; summary of the method: as §4
Rattus norvegicus [15] = test: Inhibition of DPP4 in Wistar rat plasma at 10 mg/kg, po within 30 mins; type: functional; settings: 0.5 h; summary of the method: as §2
[16] = Oral bioavailability in rat at 10 mg/kg, po; type: ADME, organism-based; settings: in vivo; summary of the method: as §3

Sequence of hERG (KCNH2) (Q12809 whole entry): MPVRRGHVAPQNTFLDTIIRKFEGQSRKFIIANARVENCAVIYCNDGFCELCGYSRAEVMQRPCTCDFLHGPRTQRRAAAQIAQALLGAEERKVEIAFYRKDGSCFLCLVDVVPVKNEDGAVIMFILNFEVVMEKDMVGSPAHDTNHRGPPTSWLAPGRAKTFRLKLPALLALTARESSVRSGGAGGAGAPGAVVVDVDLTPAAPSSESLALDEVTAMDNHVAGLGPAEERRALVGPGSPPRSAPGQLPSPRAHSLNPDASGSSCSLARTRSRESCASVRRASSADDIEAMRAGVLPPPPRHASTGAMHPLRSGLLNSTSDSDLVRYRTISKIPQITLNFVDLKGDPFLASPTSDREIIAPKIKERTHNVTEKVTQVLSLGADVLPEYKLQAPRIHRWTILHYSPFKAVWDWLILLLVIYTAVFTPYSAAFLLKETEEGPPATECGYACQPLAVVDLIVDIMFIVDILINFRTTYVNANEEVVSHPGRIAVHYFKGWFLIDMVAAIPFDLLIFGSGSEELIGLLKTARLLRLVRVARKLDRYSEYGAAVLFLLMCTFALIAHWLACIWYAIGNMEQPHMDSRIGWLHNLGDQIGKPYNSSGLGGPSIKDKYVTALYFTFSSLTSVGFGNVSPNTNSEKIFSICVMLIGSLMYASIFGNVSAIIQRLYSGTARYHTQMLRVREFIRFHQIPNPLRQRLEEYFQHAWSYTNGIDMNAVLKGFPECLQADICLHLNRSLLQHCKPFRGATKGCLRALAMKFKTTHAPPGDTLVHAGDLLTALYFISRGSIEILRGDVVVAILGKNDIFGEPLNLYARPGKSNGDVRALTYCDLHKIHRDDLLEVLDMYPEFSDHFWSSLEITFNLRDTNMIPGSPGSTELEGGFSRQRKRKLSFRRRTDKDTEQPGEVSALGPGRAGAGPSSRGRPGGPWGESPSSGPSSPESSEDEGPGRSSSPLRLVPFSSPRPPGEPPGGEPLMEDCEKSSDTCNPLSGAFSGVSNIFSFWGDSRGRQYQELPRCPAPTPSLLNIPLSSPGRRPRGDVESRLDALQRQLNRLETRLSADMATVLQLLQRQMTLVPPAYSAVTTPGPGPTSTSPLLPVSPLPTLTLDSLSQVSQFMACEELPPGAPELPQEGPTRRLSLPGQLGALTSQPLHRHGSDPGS

CC(C)(CC(=O)N[C@H]1C[C@@H]1c1cccc(Cl)c1)NCC(=O)N1C[C@@H](F)C[C@H]1C#N
Activity (Homo sapiens [1]): > 1300
inhibition at 10 µM (hERG (KCNH2)): 11%
Activity (Mus musculus [2]): 83%
Activity (Rattus norvegicus [3]): inactive
Activity (Mus musculus [4]): 72%
IC50 (Dipeptidyl peptidase 2): > 20 µM
half-life [5]: 4.8 h
Cmax [6]: 621 ng/mL
clearance [7]: 22 mL/min/kg
Activity (Mus musculus [8]): 50%
Activity (Homo sapiens [9]): > 1300
IC50 (Prolyl endopeptidase FAP): > 20 µM
Activity (Mus musculus [10]): Dose-dependent effect
Activity (Homo sapiens [11]): > 1300
inhibition [12]: 53%
Activity (Mus musculus [13]): 98%
Activity (Mus musculus [14]): 73%
inhibition in vivo at 10 mg/kg (Rattus norvegicus [15]): > 85%
bioavailability [16]: 42%
